Assay outcomes (PubChem BioAssay)
PRMT1 FP inh: inhibitors of human PRMT1; AID 652257; inhibition, % at 2.79 µM; hit rate 1.3% among 370,000; Q99873; recombinant PRMT1, activity-based probe fluorescence polarization;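 active = inhibition above about 21% made by adding two undisclosed values, limit read from the data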
rCAG RNA binder: molecules binding r(CAG) RNA repeats; r(CAG) RNA repeat, TO-PRO-1 dye displacement fluorescence; inhibition, % at 3 µM; hit rate 1.3% among 370,000; AID 651821;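 active = inhibition above the plate cutoff, the mean of all test compounds on that plate plus 3 SD, cut at about 35% in these data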;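 note: higher means more dye released from RNA so lower well fluorescence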
TCR-CD3 inh: inhibitors of human TCR-CD3 interaction. hit rate 0.37% among 360,000. TAMRA-labeled TCR probe fluorescence, biochemical. AID 651800. inhibition, % at 9.4 µM; in the data active = inhibition above about 19%;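 note: recombinant mutant TCR 2C K166C tagged with TAMRA read by polarization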
HTRA1 inh: inhibitors of human serine peptidase HTRA1; recombinant HTRA1, FP-rhodamine activity-based probe, fluorescence polarization; hit rate 0.5% among 340,000; inhibition, % at 5.96 µM; in the data active = inhibition above about 36%
ABHD4 inh: ABHD4 (mouse) inhibition, primary FP screen. Q8VD66. purified mABHD4, FP-Rh probe fluorescence polarization. inhibition, % at 8.92 µM. hit rate 0.54% among 370,000. AID 720543;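 active = inhibition exceeding the mean over every tested compound plus 3 SD, cut at about 30% in these data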
Target sequence (Q8VD66 whole entry, looked up): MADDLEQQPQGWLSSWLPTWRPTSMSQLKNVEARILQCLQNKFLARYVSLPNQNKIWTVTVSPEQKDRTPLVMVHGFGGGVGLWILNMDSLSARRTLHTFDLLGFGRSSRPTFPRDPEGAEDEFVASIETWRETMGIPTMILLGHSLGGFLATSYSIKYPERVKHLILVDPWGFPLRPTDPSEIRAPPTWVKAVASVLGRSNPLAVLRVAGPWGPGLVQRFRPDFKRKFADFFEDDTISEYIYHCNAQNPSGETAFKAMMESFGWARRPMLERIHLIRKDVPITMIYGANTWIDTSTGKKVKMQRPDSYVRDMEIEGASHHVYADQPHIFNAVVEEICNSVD
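Material: mouse ABHD4 enzyme, wild type; Benchmarks: S159A mutant high control, sample median low control; Buffer or medium: HEPES pH 7.0, NaCl, Pluronic buffer; Signal: fluorescence polarization; Read-out: percent inhibition of probe binding, normalized to plate controls; Timing: pre-incubation 45 min, probe exposure 60 min, at 25 °C; Dosing: 8.92 µM, single dose.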
SIAE inh: human SIAE inhibition, primary screen | AID 1053197 | SIAE FP-Rh probe binding, fluorescence polarization | hit rate 0.69% among 370,000 | inhibition, % at 9.66 µM;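 active = inhibition above a cutoff: mean of compounds within the control limits plus 3 SD of those, cut at about 17% in these data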
rCAG binder conf: r(CAG) RNA repeat binding, confirmation; shares compounds with rCAG RNA binder; TO-PRO-1 dye displacement fluorescence; inhibition, % at 3 µM; hit rate 70% among 4,300;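 active = inhibition above a per-plate cutoff, the mean inhibition of sample wells plus 3 SD, cut at about 35% in these data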;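 note: loss of TO-PRO-1 fluorescence as compound displaces dye from 1x1 AA loop RNA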
dCAG dye counter: DNA CAG dye complex inhibition counter-screen; shares compounds with rCAG RNA binder; d(CAG) DNA oligo TO-PRO-1 dye displacement, fluorescence; inhibition, % at 3 µM; hit rate 94% among 4,300;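 active = inhibition above its plate's cutoff, the mean test-well inhibition plus 3 SD, cut at about 4.8% in these data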;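 note: hits displace the dye from DNA and so lower well fluorescence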
DNA CAG DR: disrupts DNA CAG TO-PRO-1 complex in dose response; shares compounds with rCAG RNA binder; DNA CAG/GTC duplex TO-PRO-1 dye displacement fluorescence; IC50, µM; hit rate 20% among 250; in the data active = IC50 below about 10 µM
A number is an active result; - = inactive; . = no result given. Only some compounds are listed: those with a hit (about 3.5% of all), similar ones and a draw of the others.

SMILES	PRMT1 FP inh	rCAG RNA binder	TCR-CD3 inh	HTRA1 inh	ABHD4 inh	SIAE inh	rCAG binder conf	dCAG dye counter	others
CCOC(=O)c1c(-c2ccc(-c3ccccc3)cc2)csc1NC(=O)C1C2CCC(O2)C1C(=O)O (stereo unspecified)	-	51	-	-	-	-	67	27
CCC(NC(=O)c1ccc2c(ccn2Cc2cccc(-c3ccc(C(=O)O)cc3)c2)c1)c1ccccc1 (stereo unspecified)	-	77	.	.	-	-	77	35
N=c1c2c(-c3ccccc3)c(-c3ccccc3)n(Cc3ccccc3)c2ncn1C1CCOCC1	-	-	.	.	-	-	.	.
Cc1nn(CCc2nn[nH]n2)c2nc(-c3ccccc3)cc(C(F)(F)F)c12	-	44	-	-	-	-	-	-
CN(C)c1ccc(C2CC(c3cccc(NS(C)(=O)=O)c3)=NN2C(=O)c2ccccc2)cc1 (stereo unspecified)	-	-	-	-	-	-	.	.
O=C(NC(Cc1ccccc1)C(=O)O)/C(=C/c1cccc([N+](=O)[O-])c1)NC(=O)c1cccc(Br)c1 (stereo unspecified)	-	48	-	-	-	-	51	16
O=C(COC(=O)c1ccc(NS(=O)(=O)c2cccs2)cc1O)Nc1nc2ccccc2s1	-	73	-	-	-	-	64	29
CC1CN(c2nc3ccccc3nc2SCC(=O)N2CCN(S(=O)(=O)c3ccc(F)cc3)CC2)CC(C)O1 (stereo unspecified)	-	-	.	.	-	-	.	.
N#C/C(=C(/O)CCl)c1nc(-c2ccccc2)cs1	-	42	-	-	-	-	38	18
c1ccc(C2CCC3(CC2)CCC3NCc2cccs2)cc1 (stereo unspecified)	-	.	.	.	-	-	.	.
CC(C)C[C@H]1COc2cc(Br)ccc2S(=O)(=O)N1Cc1cn(CCC2OCCCO2)nn1	-	-	.	.	-	-	.	.
CC1(C(=O)NS(=O)(=O)c2ccc(Cl)s2)CCN1C(=O)C1(c2ccc(Cl)cc2)CCC1 (stereo unspecified)	-	62.4	-	.	-	-	59.4	21.1
Cc1nccc(-c2cccc(N/N=C(\C#N)C(=O)c3ccccc3)c2)n1	-	51	-	-	-	-	35	9.3
COC(=O)c1c(NC(=O)/C=C/C(=O)O)sc(C)c1-c1ccc(C)c(C)c1	-	36.7	-	-	-	-	35.6	9.1
Cc1ccc(S(=O)(=O)Nc2ccccc2C(=O)Nc2nc(-c3ccc(F)cc3)cs2)cc1	-	89	-	-	-	-	93	81
c1ccc(CN2CCN(c3ncnc4sccc34)CC2)cc1	-	.	.	.	-	-	.	.
Cc1cccc(NC(=S)NNC(=O)c2cc3c(s2)CCC(C)C3)c1C (stereo unspecified)	-	37	-	-	-	-	35	12
COC(=O)c1ccc(Cn2ccc3ccc(-c4ccc5ccn(Cc6ccc(OC)cc6)c5c4)cc32)cc1	-	-	.	.	-	-	.	.
COc1ccc(-c2cc(C(=O)N/N=C/c3cc(OC)c(OC)cc3OC)c3ccccc3n2)cc1	-	-	-	.	-	-	.	.
Cc1cccc(NC(=O)C2CCCN2S(=O)(=O)c2cccc3cccnc23)c1C (stereo unspecified)	-	-	.	.	-	-	.	.
COc1ccccc1-n1c(SCC(=O)Nc2ccccc2C)nc(O)cc1=O	-	40	-	-	-	-	-	5.9
CC(=O)c1sc(Nc2nc3ccc(F)cc3s2)nc1C	-	36	-	-	-	-	-	8.0
COC(=O)c1c(C)oc2ccc(N(C(C)=O)S(=O)(=O)c3ccccc3)cc12	-	-	-	-	-	-	.	.
COc1ccc(/C=C2\SC(=S)NC2=O)cc1OS(=O)(=O)c1ccc(NC(C)=O)cc1	-	88	-	-	-	-	78	35
CCCc1cc(=O)oc2cc(C)cc(OCC(=O)NC(Cc3ccc(Cl)cc3)C(=O)O)c12 (stereo unspecified)	-	45	-	-	-	-	47	10	DNA CAG DR=-
SMILES	PRMT1 FP inh	rCAG RNA binder	TCR-CD3 inh	HTRA1 inh	ABHD4 inh	SIAE inh	rCAG binder conf	dCAG dye counter	others
Cc1nn(-c2ccccc2)c2sc(C(=O)N3CCN(S(=O)(=O)c4ccc(Br)s4)CC3)cc12	-	-	.	.	-	-	.	.
CC(=O)CC[C@H]1CC[C@]2(CCCN(S(=O)(=O)c3ccccc3)C2)O1	-	-	.	.	-	-	.	.
COC(=O)CSc1nnc(-c2cnccn2)n1C	-	-	-	-	-	-	.	.
COc1ccc(NC(=O)Nc2ccc3c(c2)N(C)C(=O)CS3)cc1OC	-	-	-	-	-	-	.	.
COc1ccccc1NC(=O)c1ccc(NS(=O)(=O)c2ccc(F)c(Cl)c2)cc1	-	44.1	-	-	-	-	54.2	13.7
Cc1cc(N2C(=O)C(O)=C(C(=O)c3cc4ccccc4o3)C2c2ccc(Cl)cc2)no1 (stereo unspecified)	-	56	-	-	-	-	75	38
COC(=O)[C@H](CC(C)C)N(CCCc1cn(CC2CCCCC2)nn1)S(=O)(=O)c1ccccc1Br	-	-	.	.	-	-	.	.
CCCc1cc(=O)[nH]c(SCC(=O)Nc2sc3c(c2C#N)CCC(C)C3)n1 (stereo unspecified)	-	66	-	-	-	-	53	20
O=C(CCCC(=O)N1CCN(c2ccc([N+](=O)[O-])cc2)CC1)c1ccccc1	-	-	-	-	-	-	.	.
CCN(CC)C(=O)C(=O)c1cccn1-c1c(Cl)cccc1C#N	-	36	-	-	-	-	-	-
CCOC(=O)N1CCc2c(sc(NC(=O)c3ccc(S(=O)(=O)N4CCCC4)cc3)c2C#N)C1	-	84	-	-	-	-	57	19
O=C1/C(=C/c2cccs2)SC(=S)N1NS(=O)(=O)c1ccccc1	-	54	-	-	-	-	-	6.8
CC1(C(=O)NS(=O)(=O)c2ccccc2Cl)CCN1C(=O)CC(c1ccccc1)c1ccccc1 (stereo unspecified)	-	50.1	-	.	-	-	44.7	9.2
Cc1cc(-c2cc(NC(=O)Cc3c[nH]c4ccccc34)ccc2Nc2cccnc2)ccc1F	-	-	-	.	-	-	.	.
Cc1ncc(CO)c(/C=N/NC(=O)c2cc(Br)ccc2O)c1O	-	-	-	-	-	-	.	.
Cc1ccc2c(c1)C1CS(=O)(=O)N(CCc3ccccc3)C(=O)N1C2 (stereo unspecified)	-	-	.	.	-	-	.	.
COC(=O)c1ccc(N2NC(=O)/C(=C/c3cc(OC)c(O)c(OC)c3)C2=O)cc1	-	42	-	-	-	-	-	4.6
COC(=O)c1ccc(S(=O)(=O)N2CCC(NC(=O)COc3ccc(F)cc3)CC2)cc1	-	-	.	.	-	-	.	.
